Diaph act CS: diaphorase activation or chemical reduction counter-screen. Diaphorase/resazurin coupled assay, resorufin fluorescence, 16 min; active compounds read high; 1 = vehicle wells, 0 = NADH-free wells. activation factor at 20 µM. hit rate 0.005% among 190,000;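 active means diaphorase activity raised at least twofold by the compound at 20 µM; inactive means activation factor below 2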
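Material: purified diaphorase enzyme from Clostridium kluyveri / Medium: HEPES pH 7.4 buffer with MgCl2 and Tween 20 / Schedule: enzyme reaction of 16 min at room temperature / Measured by: resorufin fluorescence, excitation 544 nm, emission 590 nm / Evaluation: rise in resorufin formation, marking diaphorase activation or chemical reduction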
WT yeast gro inh: growth inhibition of WT yeast, mitochondrial fusion screen | mitochondrial fusion phenotypic screen, WT strain | inhibition, % at 10 µM | hit rate 2.1% among 190,000; in the data active means inhibition above about 58%; tested in S. cerevisiae
Diaphorase inh: diaphorase inhibition or chemical oxidation counter-screen; diaphorase resazurin-to-resorufin fluorescence, NADH, 16 min; bacterial (C. kluyveri) enzyme, not human; inhibition, % at 20 µM; hit rate 0.69% among 190,000; AID 1217;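 active means primary screen inhibition at 20 µM above a set limit, cut at about 50% in these data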;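 further: plate controls were DMSO with full reaction for no effect and wells lacking NADH for full effect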
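Test system: diaphorase enzyme from Clostridium kluyveri; amount: diaphorase at 0.14 U/mL in enzyme working solution; detection: fluorescence of resorufin formed from resazurin, Ex 544/Em 590 nm; times: reaction incubation of 16 min at room temperature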
Lmaj promast: reduces viability of Leishmania major promastigotes | resazurin fluorescence viability | inhibition, % at 10 µM | hit rate 9% among 200,000; in the data active means inhibition above about 50%;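 further: promastigotes grown with compound for 44 hours at 28 °C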
KCC2 mod: modulates chloride dependent transport by human KCC2 | Q9H2X9 | KCC2 cells, thallium flux FluoZin-2 fluorescence | B-score of Tl+ flux slope (higher = more flux/activation; lower = inhibition) at 10 µM | hit rate 2.2% among 190,000;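 active means thallium flux slope and its plate-corrected score both differing from the plate sample mean at a set confidence after two filtering rounds, in either direction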;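 further: slope of fluorescence scaled to starting intensity during 10 to 20 s after thallium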
ROMK mod: modulators of human ROMK potassium channel; P48048; Tet-inducible ROMK, thallium flux fluorescence; actives lie on both sides; B-score at 10 µM; hit rate 2% among 130,000; AID 1918;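 active means signal ratio slope over the read window, or its plate-corrected B-score, at least 3 SD from the plate mean, either direction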;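 further: B-score of the F/F0 ratio slope over 7 to 12 s after thallium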
The depositor's hits bear a star; . = no result given. Only some compounds are listed: those with a hit (about 12% of all), similar ones and a draw of the others.

SMILES | Diaph act CS | WT yeast gro inh | Diaphorase inh | Lmaj promast | KCC2 mod | ROMK mod
CCCC(=O)Nc1ccc(C(=O)NNC(=O)c2ccco2)cc1 | 1.1 | 2.5 | -6.6 | -6.2 | 1.2 | .
O=C(N/N=C/c1ccc([N+](=O)[O-])o1)c1ccncc1 | . | . | . | . | 0.505 | .
Cc1cc(C)c(C#N)c(N2CCN(CCOc3ccc(Cl)cc3)CC2)n1 | 0.8 | 65.2* | 17.6 | 10.3 | -0.397 | .
S=c1nccc(-c2cccs2)[nH]1 | 0.5 | -14.5 | 53.5* | -10.6 | 2.77 | -0.26
COc1ccc(OC)c(S(=O)(=O)Nc2cccc(F)c2)c1 | 1 | -7.7 | -2.6 | 96.8* | . | -1.06
O=C(C1CCCCC1)N1CCN(c2nc(-c3ccc(F)cc3)cs2)CC1 | 0.9 | 12.1 | 8.9 | -7.7 | -1.31 | -0.135
Cc1ccc2nc(SCc3nnc(-c4ccccc4Br)o3)[nH]c2c1 | 0.7 | -8.5 | 30.7 | 18.1 | -1.17 | .
Cc1cc(C)cc(NC(=S)NC2CC3CCCC(C2)N3C2CCCC2)c1 (configuration not stated) | 1 | 6.1 | 3.3 | 52.9* | 0.346 | -1.35
Cc1nc2cccc(C(=O)Oc3ccc([N+](=O)[O-])cc3)c2o1 | 1 | 15.1 | 0.7 | -1.9 | -1.09 | -3.74
CSC[C@@H]1NC(=S)N(c2ccc(C)cc2)C1=O | 0.9 | -6.9 | 7.1 | 28.3 | 0.116 | -0.898
CC1CCCCC1NCc1cccc([N+](=O)[O-])c1 (configuration not stated) | 0.9 | 1.8 | 12.4 | 83.0* | 0.0539 | -1.24
CCn1c(=S)[nH]c2c(c1=O)C(C)(C)Cc1ccccc1-2 | 0.6 | 15.0 | 42.5 | -1.5 | 151* | 4.05*
O=C(Nc1ccc(NC(=O)c2sc3ccccc3c2Cl)cc1Cl)c1ccco1 | 0.9 | 3.3 | 13.2 | 4.7 | . | .
CCn1c(=N)n(CC(=O)c2ccco2)c2ccccc21 | 0.8 | -17.3 | 17.1 | 1.7 | 0.0158 | .
CCCN(CCC)C(=O)CSc1nc2c(sc(=S)n2-c2ccc(OCC)cc2)c(=O)[nH]1 | 0.2 | 5.8 | 80.3* | -8.6 | -2.12 | -1.13
Cc1cc(C(=O)COC(=O)C2=NNC(=O)CC2)c(C)n1-c1ccc(OC(F)F)cc1 | 1.1 | -8.3 | -8.6 | -5.9 | 1.52 | -0.641
CC(C)C(=O)Nc1cc(S(=O)(=O)Nc2cccc(Cl)c2)ccc1Cl | 0.8 | 32.2 | 17.3 | 4.1 | -0.0377 | .
CCO[C@H]1OC(C(=O)Nc2ccccc2)=C[C@@H](c2ccc(Br)cc2)[C@@H]1CCCO | 0.7 | 65.4* | 31.4 | 46.0 | -0.687 | .
Cc1occc1-c1nnc(SCC(=O)Nc2ccccc2)n1CCc1ccccc1 | 0.8 | 18.1 | 18.4 | 66.2* | -1.07 | .
COc1cc2c(cc1OC)C1=C(C#N)CC/C(=N\S(=O)(=O)c3cccc(Cl)c3)N1CC2 | 0.4 | 30.2 | 61.2* | -6.6 | -0.743 | .
COC(=O)CCC/C=C1\SC[C@@H](NC(=O)c2ccccc2)C1NC(C)=O (some centres not stated) | 1 | -2.0 | 4.8 | -4.0 | 1.15 | -0.0837
Oc1cccc(/C=N/NC(=S)NCCN2CCOCC2)c1O | 0.3 | 6.8 | 66.3* | 14.7 | -1.54 | -0.571
CC(=O)OCC12COC3c4ccccc4OC(C)(CC1C)C3C2C (configuration not stated) | 0.9 | -11.3 | 8.0 | 21.9 | 0.685 | -0.797
CCOC(=O)C1(CC2CCCCO2)CCN(Cc2ccc(OC)cc2F)CC1 (configuration not stated) | 0.9 | 2.2 | 9.2 | 7.4 | 0.371 | .
Cc1ccc(NCC(=O)c2ccc([N+](=O)[O-])cc2)cc1 | 0.8 | 3.9 | 17.7 | 1.2 | -0.0516 | -0.63
Cc1ccc(C2=Nc3cccnc3C(c3ccccc3)=NN2)cc1 | 1 | 0.0 | 4.3 | 8.3 | -0.00111 | 0.477
S=C(NC1CCCCC1)N1CCn2cccc2C1c1cccnc1 (configuration not stated) | 0.9 | 10.0 | 13.6 | 97.6* | -0.893 | -0.712
CN(C)CCCNC(=O)c1ccccn1 | 1 | -2.0 | 4.3 | -4.6 | -0.151 | 0.654
O=C1/C(=C\c2cccnc2)Sc2ccccc21 | 0.9 | 15.0 | 11.2 | 99.6* | -1.05 | .
